Laboratory results published in ChEMBL document CHEMBL1139230, “New beta-alanine derivatives are orally available glucagon receptor antagonists” (J Med Chem, 2007).
The source made the active and inactive calls. No cut-off for these calls is given here.

Assays:
Glucagon receptor [1] = target: Glucagon receptor (Homo sapiens, UniProt P47871); assay: Inhibition of human cloned glucagon receptor expressed in BHK cells; assay type: cell-based
Summary of the method: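 Binding performed on plasma membranes from BHK cells expressing the cloned human glucagon receptor; IC50 values determined.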

[2] = Bioavailability in rat at 4 mg/kg, po; assay type: ADME, organism-based; conditions: in vivo
Summary of the method: (§1)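 Rats given the compound at 4 mg/kg orally and 2 mg/kg intravenously. Plasma profiles yielded Cmax, Tmax, AUC, oral availability (F) and plasma half-life; half-life was taken from the iv dose.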

[3] = Tmax in rat at 4 mg/kg, po and 2 mg/kg, iv; assay type: ADME, organism-based; conditions: in vivo; summary of the method: as §1
Rattus norvegicus [4] = assay: Reduction of blood glucose level in glucagon-challenged iv dosed Sprague-Dawley rat at 3 mg/kg; assay type: functional, organism-based; design: dose 3 mg/kg
Summary of the method: (§2)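 Rats were anesthetized and given the compound intravenously over a range of doses, 5 min before an exogenous glucagon load of 3 µg/kg. The read-out was the glucagon-stimulated rise in blood glucose.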

Glucagon receptor [5] = target: Glucagon receptor (Rattus norvegicus, UniProt P30082); assay: Inhibition of rat glucagon receptor
[6] = Metabolic stability in rat at 2 mg/kg, iv; assay type: ADME, organism-based; design: dose 2 mg/kg, route intravenous; conditions: in vivo; summary of the method: as §1
[7] = Cmax in rat at 4 mg/kg, po and 2 mg/kg, iv; assay type: ADME, organism-based; conditions: in vivo; summary of the method: as §1
[8] = target: Glucagon-like peptide 1 receptor (Homo sapiens, UniProt P43220); assay: Inhibition of GLP1 receptor
[9] = Metabolic stability in iv dosed dog; assay type: ADME, organism-based, Canis lupus familiaris; conditions: in vivo
Summary of the method: (§3)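 Dogs dosed orally and intravenously; oral availability and half-life after iv dosing determined.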

[10] = Bioavailability in orally dosed dog; assay type: ADME, organism-based, Canis lupus familiaris; conditions: in vivo, po; summary of the method: as §3
Liver microsomes = assay: Metabolic turnover in rat liver microsomes at 10 uM; assay type: ADME, Microsome
Summary of the method: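 Metabolic rate estimated by incubating compounds with rat liver microsomes, used to rank metabolic stability.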

Rattus norvegicus [11] = assay: AUC in rat at 4 mg/kg, po and 2 mg/kg, iv; assay type: ADME, organism-based, Plasma; conditions: in vivo; summary of the method: as §1
Rattus norvegicus [12] = assay: Reduction of blood glucose level in glucagon-challenged iv dosed Sprague-Dawley rat; assay type: functional, organism-based; summary of the method: as §2
Mus musculus [13] = assay: Reduction of blood glucose level in Umea ob/ob mouse at 100 mg/kg, po after 6 hrs; assay type: functional
Summary of the method: (§4)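 ob/ob mice (n = 6 per group), vehicle or compound at 100 mg/kg po. Blood glucose was measured before dosing and again at 2, 4, 6 and 24 h; the change from the predose value was reported.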

Mus musculus [14] = assay: Reduction of blood glucose level in Umea ob/ob mouse at 100 mg/kg, po after 2 hrs; assay type: functional; summary of the method: as §4
Mus musculus [15] = assay: Reduction of blood glucose level in Umea ob/ob mouse at 100 mg/kg, po after 4 hrs; assay type: functional; summary of the method: as §4
Mus musculus [16] = assay: Reduction in cumulative food intake in Umea ob/ob mouse at 100 mg/kg, po; assay type: functional
Summary of the method: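 ob/ob mice given vehicle or compound at 100 mg/kg po; cumulative food intake per mouse recorded from 6 to 24 h postdose.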

Homo sapiens = organism: Homo sapiens; assay: Selectivity for glucagon receptor over GLP1 receptor
Mus musculus [17] = assay: Blood glucose level in Umea ob/ob mouse at 100 mg/kg, po
Rattus norvegicus [18] = assay: Reduction of blood glucose level in glucagon-challenged iv dosed Sprague-dawley rat at > 3 mg/kg; assay type: functional, organism-based; design: dose 3 mg/kg
Summary of the method: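 Anesthetized rats received the compound intravenously across a range of doses 5 min before a 3 µg/kg glucagon load. The rise in blood glucose was followed.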

Mus musculus [19] = assay: Reduction of blood glucose level in Umea ob/ob mouse at 100 mg/kg, po after 24 hrs; assay type: functional; summary of the method: as §4

Glucagon receptor (Homo sapiens, UniProt P47871), sequence (P47871 whole entry): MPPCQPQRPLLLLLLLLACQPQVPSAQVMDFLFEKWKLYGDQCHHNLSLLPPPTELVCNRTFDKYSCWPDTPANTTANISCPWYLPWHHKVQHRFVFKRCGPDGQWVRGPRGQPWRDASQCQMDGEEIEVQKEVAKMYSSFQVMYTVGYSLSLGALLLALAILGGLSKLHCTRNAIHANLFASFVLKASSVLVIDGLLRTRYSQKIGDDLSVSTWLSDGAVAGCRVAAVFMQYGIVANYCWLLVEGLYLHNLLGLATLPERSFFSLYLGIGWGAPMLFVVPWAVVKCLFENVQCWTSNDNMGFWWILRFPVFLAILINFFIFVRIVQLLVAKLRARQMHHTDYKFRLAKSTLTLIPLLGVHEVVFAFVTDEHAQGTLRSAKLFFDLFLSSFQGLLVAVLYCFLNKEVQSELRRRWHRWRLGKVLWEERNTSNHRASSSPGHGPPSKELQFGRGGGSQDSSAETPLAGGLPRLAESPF
Glucagon-like peptide 1 receptor, sequence (P43220 whole entry): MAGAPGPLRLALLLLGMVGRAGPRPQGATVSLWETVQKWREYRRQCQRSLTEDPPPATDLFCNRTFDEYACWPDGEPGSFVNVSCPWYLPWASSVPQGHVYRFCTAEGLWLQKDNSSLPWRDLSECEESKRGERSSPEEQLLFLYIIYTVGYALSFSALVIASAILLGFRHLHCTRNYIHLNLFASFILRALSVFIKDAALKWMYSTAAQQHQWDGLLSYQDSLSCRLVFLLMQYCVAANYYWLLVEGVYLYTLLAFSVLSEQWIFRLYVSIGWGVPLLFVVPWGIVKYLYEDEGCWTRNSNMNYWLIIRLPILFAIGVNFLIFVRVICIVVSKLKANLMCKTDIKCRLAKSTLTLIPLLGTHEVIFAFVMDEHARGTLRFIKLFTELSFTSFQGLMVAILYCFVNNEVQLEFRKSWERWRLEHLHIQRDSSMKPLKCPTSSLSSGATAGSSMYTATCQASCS
Glucagon receptor (Rattus norvegicus, UniProt P30082), sequence (P30082 whole entry): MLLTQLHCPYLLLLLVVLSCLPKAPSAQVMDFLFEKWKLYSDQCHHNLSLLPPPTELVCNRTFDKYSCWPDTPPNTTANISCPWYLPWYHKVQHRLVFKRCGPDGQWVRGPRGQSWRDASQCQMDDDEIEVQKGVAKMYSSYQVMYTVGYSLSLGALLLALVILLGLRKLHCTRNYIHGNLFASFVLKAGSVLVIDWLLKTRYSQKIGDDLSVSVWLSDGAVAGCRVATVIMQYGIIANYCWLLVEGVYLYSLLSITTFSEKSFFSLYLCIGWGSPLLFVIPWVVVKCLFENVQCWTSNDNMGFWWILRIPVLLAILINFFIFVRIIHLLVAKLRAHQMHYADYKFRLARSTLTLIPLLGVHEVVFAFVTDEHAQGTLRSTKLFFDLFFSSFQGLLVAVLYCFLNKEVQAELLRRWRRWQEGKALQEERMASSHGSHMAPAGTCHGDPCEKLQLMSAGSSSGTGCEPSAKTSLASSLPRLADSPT

Compound: COC1CCC(N(Cc2ccc(C(=O)NCCC(=O)O)cc2)C(=O)Nc2ccc(OC(F)(F)F)cc2)CC1 (centres undefined)
- IC50 (Glucagon receptor [1]): > 10000 nM

Compound: CC(C)(C)C1CCC(N(Cc2ccc(C(=O)N3CCCC(C(=O)O)C3)cc2)C(=O)Nc2ccc(OC(F)(F)F)cc2)CC1 (centres undefined)
- IC50 (Glucagon receptor [1]): 1000 nM

Compound: CC(C)(C)[C@H]1CC[C@H](N(Cc2ccc(C(=O)NCCC(=O)O)cc2)C(=O)Nc2ccc(OC(F)(F)F)cc2)CC1
- bioavailability [2]: 17%
- Tmax [3]: 1 h
- Activity (Rattus norvegicus [4]): Active
- IC50 (Glucagon receptor [1]): 55 nM
- IC50 (Glucagon receptor [5]): 56 nM
- half-life [6]: 1.5 h
- Cmax [7]: 106 ng/mL
- IC50 [8]: 1000 nM
- half-life [9]: 1.68 h
- bioavailability [10]: 10%
- Activity (Liver microsomes): 100 pmol/min
- AUC (Rattus norvegicus [11]): 217 ng·h/mL
- Activity (Rattus norvegicus [12]): Dose-dependent effect

Compound: CCCCc1ccc(NC(=O)N(Cc2ccc(C(=O)NCCC(=O)O)cc2)C2Cc3ccccc3C2)cc1
- IC50 (Glucagon receptor [1]): 179 nM

Compound: O=C(O)CCNC(=O)c1ccc(CN(C(=O)Nc2ccc(OC(F)(F)F)cc2)C2CCC(C(=O)O)CC2)cc1 (centres undefined)
- IC50 (Glucagon receptor [1]): > 10000 nM

Compound: COCCCNC(=O)c1ccc(CN(C(=O)Nc2ccc(OC(F)(F)F)cc2)C2CCC(C(C)(C)C)CC2)cc1 (centres undefined)
- IC50 (Glucagon receptor [1]): > 10000 nM

Compound: CC(C)(CC(=O)O)NC(=O)c1ccc(CN(C(=O)Nc2ccc(OC(F)(F)F)cc2)C2CCC(C(C)(C)C)CC2)cc1 (centres undefined)
- IC50 (Glucagon receptor [1]): > 10000 nM

Compound: CC(C)(C)C1CCC(N(Cc2ccc(C(=O)NCC(=O)O)cc2)C(=O)Nc2ccc(OC(F)(F)F)cc2)CC1 (centres undefined)
- IC50 (Glucagon receptor [1]): 1700 nM

Compound: CNC(=O)C1CCC(N(Cc2ccc(C(=O)NCCC(=O)O)cc2)C(=O)Nc2ccc(OC(F)(F)F)cc2)CC1 (centres undefined)
- IC50 (Glucagon receptor [1]): > 10000 nM

Compound: O=C(O)CCNC(=O)c1ccc(CN(CC(c2ccccc2)c2ccccc2)C(=O)c2csc3ccc(Cl)cc23)cc1
- IC50 (Glucagon receptor [1]): 116 nM

Compound: CC(C)(C)[C@H]1CC[C@H](N(Cc2ccc(C(=O)NCCC(=O)O)cc2)C(=O)Nc2ccc(C#N)cc2)CC1
- IC50 (Glucagon receptor [1]): 1050 nM

Compound: O=C(O)CCNC(=O)c1ccc(CN(C(=O)Nc2ccc(OC(F)(F)F)cc2)c2ccc(C3CCCCC3)cc2)cc1
- bioavailability [2]: 54%
- Tmax [3]: 4 h
- IC50 (Glucagon receptor [1]): 61 nM
- half-life [6]: 1.07 h
- Cmax [7]: 316 ng/mL
- AUC (Rattus norvegicus [11]): 1600 ng·h/mL

Compound: CC(C)(C)[C@H]1CC[C@H](N(Cc2ccc(C(=O)NCCC(=O)O)cc2)C(=O)Nc2ccc(C#N)cc2OC(F)(F)F)CC1
- Activity (Liver microsomes): 130 pmol/min

Compound: O=C(O)CCNC(=O)c1ccc(CN(C(=O)Nc2cc(Cl)cc(Cl)c2)c2ccc(C3=CCCCC3)cc2)cc1
- Activity (Mus musculus [13]): 9.5 mM
- bioavailability [2]: 69%
- Activity (Mus musculus [14]): 6.8 mM
- Activity (Mus musculus [15]): 8.4 mM
- Tmax [3]: 1 h
- IC50 (Glucagon receptor [1]): 27 nM
- IC50 (Glucagon receptor [5]): 122 nM
- half-life [6]: 1.37 h
- Activity (Mus musculus [16]): 8.4 g
- Cmax [7]: 275 ng/mL
- IC50 [8]: 4900 nM
- Selectivity ratio (Homo sapiens): 180
- half-life [9]: 1.53 h
- Activity (Mus musculus [17]): 18.3 mM
- bioavailability [10]: 65%
- AUC (Rattus norvegicus [11]): 2970 ng·h/mL
- Activity (Rattus norvegicus [18]): Active
- Activity (Rattus norvegicus [12]): Dose-dependent effect
- Activity (Mus musculus [19]): 1.8 mM

Compound: CC(C)(C)[C@H]1CC[C@H](N(Cc2ccc(C(=O)NCCC(=O)O)cc2)C(=O)Nc2cc(C(F)(F)F)cc(C(F)(F)F)c2)CC1
- Activity (Liver microsomes): 139 pmol/min

Compound: CC(C)(C)C1CCC(N(Cc2ccc(C(=O)NCCC(N)=O)cc2)C(=O)Nc2ccc(OC(F)(F)F)cc2)CC1 (centres undefined)
- IC50 (Glucagon receptor [1]): > 10000 nM

Compound: CC(C)c1ccc(NC(=O)N(Cc2ccc(C(=O)NCCC(=O)O)cc2)[C@H]2CC[C@H](C(C)(C)C)CC2)cc1
- bioavailability [2]: 2%
- Tmax [3]: 0.25 h
- IC50 (Glucagon receptor [1]): 35 nM
- half-life [6]: 0.333 h
- Cmax [7]: 40 ng/mL
- Activity (Liver microsomes): 283 pmol/min
- AUC (Rattus norvegicus [11]): 43.3 ng·h/mL

Compound: O=C(O)CCNC(=O)c1ccc(CN(C(=O)Nc2ccc(SC(F)(F)F)cc2)C2Cc3ccccc3C2)cc1
- IC50 (Glucagon receptor [1]): 262 nM

Compound: CCCC1CCC(N(Cc2ccc(C(=O)NCCC(=O)O)cc2)C(=O)Nc2ccc(OC(F)(F)F)cc2)CC1 (centres undefined)
- IC50 (Glucagon receptor [1]): 122 nM

Compound: CC(C)(C)C1CCC(N(Cc2ccc(C(=O)NCC(=O)NO)cc2)C(=O)Nc2ccc(OC(F)(F)F)cc2)CC1 (centres undefined)
- IC50 (Glucagon receptor [1]): 2960 nM

Compound: CC(C)(C)C1CCC(N(Cc2ccc(C(=O)NCCCC(=O)O)cc2)C(=O)Nc2ccc(OC(F)(F)F)cc2)CC1 (centres undefined)
- IC50 (Glucagon receptor [1]): > 10000 nM

Compound: CC(C)(C)[C@H]1CC[C@H](N(Cc2ccc(C(=O)NCCC(=O)O)cc2)C(=O)Nc2ccc(Cl)c(Cl)c2)CC1
- Activity (Liver microsomes): 232 pmol/min

Compound: O=C(O)CCNC(=O)c1ccc(CN(C(=O)Nc2ccc(OC(F)(F)F)cc2)C2CCC(C(=O)NCC3CC3)CC2)cc1 (centres undefined)
- IC50 (Glucagon receptor [1]): > 10000 nM

Compound: CCCCC(CC)N(Cc1ccc(C(=O)NCCC(=O)O)cc1)C(=O)Nc1ccc(OC(F)(F)F)cc1 (centres undefined)
- IC50 (Glucagon receptor [1]): 141 nM

Compound: CC(C)(C)[C@H]1CC[C@H](N(Cc2ccc(C(=O)NCCC(=O)O)cc2)C(=O)Nc2ccc(OC(F)(F)F)cc2C#N)CC1
- IC50 (Glucagon receptor [1]): 56 nM
- Activity (Liver microsomes): 63 pmol/min

Compound: O=C(O)CCNC(=O)c1ccc(CN(CCC(c2ccccc2)c2ccccc2)C(=O)c2ccc(Cl)nc2)cc1
- IC50 (Glucagon receptor [1]): 7000 nM
- IC50 [8]: 100000 nM
